Measured values published in ChEMBL document CHEMBL4311975, “Exploration of the antibiotic potentiating activity of indolglyoxylpolyamines” (Eur J Med Chem, 2019).
pIC50: −log10 of the molar value. ≈ marks a conversion by molar mass, not a printed value.

Experiments:
Pseudomonas aeruginosa [1] = assay: Antibacterial activity against Pseudomonas aeruginosa ATCC 27853 assessed as growth inhibition incubated for 18 hrs by broth dilution method; format: functional; details: ATCC 27853, 18 h
Outline: (§1)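 Broth microdilution following CA-SFM recommendations. Inoculum was 10^5 CFU in Mueller-Hinton broth with two-fold serial drug dilutions. Plates were incubated 18 h at 37 °C. MIC was the lowest concentration giving complete inhibition of visible growth. Values are means, n = 3.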

Escherichia coli [2] = assay: Antibacterial activity against Escherichia coli ATCC 25922 assessed as growth inhibition incubated for 18 hrs by broth dilution method; format: functional; details: ATCC 25922, 18 h; outline: as §1
Klebsiella pneumoniae [3] = assay: Antibacterial activity against Klebsiella pneumoniae ATCC 13443 assessed as growth inhibition; format: functional
Acinetobacter baumannii [4] = assay: Antibacterial activity against Acinetobacter baumannii AYE assessed as growth inhibition; format: functional
[5] = tested on: Staphylococcus intermedius; assay: Antibacterial activity against Staphylococcus intermedius 1051997 assessed as growth inhibition incubated for 18 hrs by broth dilution method; format: functional; details: Staphylococcus intermedius, 1051997, 18 h; outline: as §1
Acinetobacter baumannii [6] = assay: Antibacterial activity against Acinetobacter baumannii ATCC 19606 assessed as growth inhibition incubated for 18 hrs by resazurin dye based assay; format: functional; details: ATCC 19606 = CIP 70.34 = JCM 6841, 18 h
Outline: (§2)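 Overnight cultures were diluted 40-fold in MHB and grown 1.5–2 h at 37 °C to mid-log phase. Cells were added at 5×10^5 CFU/mL final to two-fold compound dilutions (0.008–32 μg/mL final), in duplicate, for 18 h at 37 °C. Resazurin (0.001% final) was added for 2 h and MIC read by eye. Means, n = 2.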

Staphylococcus aureus [7] = assay: Antibacterial activity against Staphylococcus aureus ATCC 25923 assessed as growth inhibition incubated for 18 hrs by broth dilution method; format: functional; details: ATCC 25923, 18 h; outline: as §1
Staphylococcus aureus [8] = assay: Induction of membrane depolarization in Staphylococcus aureus measured after 15 mins by DiSC3(5) dye based spectrofluorometric method; format: functional, organism-based
Outline: (§3)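 Bacteria were grown 24 h in MHB at 37 °C, washed in 250 mM sucrose with 5 mM MgSO4, and loaded with 3 μM DiSC3(5) for 1 h at 37 °C. Unbound dye was washed away before compound was added at varied concentrations. Fluorescence was recorded after 15 min on a spectrofluorometer, with pure 3 μM dye as the maximum. CTAB (0.01%) served as positive control.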

Pseudomonas aeruginosa [9] = assay: Induction of membrane depolarization in Pseudomonas aeruginosa measured after 15 mins by DiSC3(5) dye based spectrofluorometric method; format: functional, organism-based; outline: as §3
Klebsiella pneumoniae [10] = assay: Antibacterial activity against Klebsiella pneumoniae ATCC 700603 assessed as growth inhibition incubated for 18 hrs by resazurin dye based assay; format: functional; details: Klebsiella pneumoniae, 700603, 18 h; outline: as §2
[11] = Hemolytic activity against Sprague-Dawley rat RBC assessed as release of hemoglobin at 50 uM incubated for 1 hr relative to control; format: ADME, cell-based, Erythrocyte; details: red blood cells (erythrocytes), read-out: Activity
Outline: (§4)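 Fresh Sprague-Dawley rat erythrocytes were washed in saline and resuspended at 2% v/v. Cells were incubated with compound in DMSO/PBS for 1 h at 37 °C, then centrifuged at 200 g, and supernatant absorbance read at 540 nm. Results were normalised to DMSO/PBS (0%) and 0.1% Triton X-100 (100%). Single-point testing used 50 μM; HC50 came from 10-point curves. Means of three experiments.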

Pseudomonas aeruginosa [12] = assay: Potentiation of doxycycline-induced antibacterial activity against Pseudomonas aeruginosa ATCC 27853 assessed as concentration required to restore 2 ug/ml doxycycline activity measured after 18 hrs; format: functional
Outline: (§5)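 Inoculum was 5×10^5 CFU in MHB with two-fold serial dilutions of adjuvant plus fixed doxycycline at 2 μg/mL. […] Repeated independently in triplicate.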

Staphylococcus aureus [13] = assay: Disruption of membrane integrity in Staphylococcus aureus assessed as increase in extracellular ATP level by luciferin-luciferase reagent based luminescence assay; format: functional, organism-based
Outline: (§6)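 Growing bacteria (P. aeruginosa PAO1 or S. aureus) in MHB at 37 °C were mixed 9:1 with compound, at 4× MIC, and vortexed for 1 s. Luciferin-luciferase reagent was added immediately and luminescence read for 5 s. ATP was quantified by internal standard addition. Squalamine served as positive control.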

Klebsiella aerogenes = assay: Disruption of membrane integrity in Enterobacter aerogenes EA289 assessed as increase in beta-lactamase hydrolysis by using chromogenic nitrocefin as substrate by spectrophotometry analysis; format: functional
Outline: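 E. aerogenes EA289 was grown in MHB at 37 °C to OD600 0.5, washed in 20 mM potassium phosphate (pH 7.2) with 1 mM MgCl2, and readjusted to OD600 0.5. Cells were exposed to compound at 3.9–250 μM final with nitrocefin at 50 μg/mL final, at room temperature. Hydrolysis was followed as the absorbance rise at 490 nm.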

L6 = assay: Cytotoxicity against rat L6 cells measured after 72 hrs by alamar blue assay; format: cell-based; details: L6, 72 h
Outline: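 Rat L6 myoblasts, 4×10^4/well in RPMI 1640 with L-glutamine and 10% FBS, received seven 3-fold dilutions (90 to 0.123 μg/mL) for 72 h. Alamar Blue was added for 2 h and fluorescence read at ex 536/em 588 nm. Podophyllotoxin served as reference. Means, n = 2.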

Candida albicans = assay: Antifungal activity against Candida albicans ATCC 90028 assessed as growth inhibition incubated for 36 hrs by resazurin dye based assay; format: functional; details: ATCC 90028, 36 h
Outline: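 Yeast was grown 3 days on YPD agar at 30 °C. Colonies were suspended and diluted in YNB broth to 2.5×10^3 CFU/mL, then added to two-fold compound dilutions (0.008–32 μg/mL final), in duplicate. Plates stood 36 h at 35 °C without shaking. Means, n = 2.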

Pseudomonas aeruginosa [14] = assay: Disruption of membrane integrity in Pseudomonas aeruginosa PAO1 assessed as increase in extracellular ATP level by luciferin-luciferase reagent based luminescence assay; format: functional, organism-based; outline: as §6
[15] = Cytotoxicity against human HEK293 cells measured after 20 hrs by resazurin dye based fluorescence assay; format: cell-based
Outline: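 HEK293 cells, 5,000/well in DMEM with 10% FBS, were exposed to compound for 20 h at 37 °C, 5% CO2. Resazurin (100 μM final) was added for 3 h, then fluorescence read at ex 560/em 590. Signal was normalised to tamoxifen (74 μg/mL, 0%) and untreated growth (100%), and CC50 came from dose-response fitting. Top dose 32 μg/mL. Means, n = 2.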

Cryptococcus neoformans = assay: Antifungal activity against Cryptococcus neoformans ATCC 208821 assessed as growth inhibition incubated for 36 hrs by resazurin dye based assay; format: functional; details: ATCC 208821, 36 h
Outline: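 Cryptococcus was grown 3 days on YPD agar at 30 °C, suspended, and diluted in YNB broth to 2.5×10^3 CFU/mL. Cells were exposed to 0.008–32 μg/mL compound (final), in duplicate, for 36 h at 35 °C without shaking. Resazurin (0.006% final) was added for a further 3 h. MIC was read from absorbance at OD570–600. Means, n = 2.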

[16] = Hemolytic activity against Sprague-Dawley rat RBC assessed as release of hemoglobin incubated for 1 hr; format: ADME, cell-based, Erythrocyte; details: red blood cells (erythrocytes); outline: as §4
Pseudomonas aeruginosa [17] = assay: Potentiation of nalidixic acid-induced antibacterial activity against Pseudomonas aeruginosa ATCC 27853 assessed as concentration required to restore 2 ug/ml nalidixic acid activity measured after 18 hrs; format: functional
Klebsiella pneumoniae [18] = assay: Potentiation of nalidixic acid-induced antibacterial activity against Klebsiella pneumoniae ATCC 13443 assessed as concentration required to restore 2 ug/ml nalidixic acid activity measured after 18 hrs; format: functional
Acinetobacter baumannii [19] = assay: Potentiation of doxycycline-induced antibacterial activity against Acinetobacter baumannii AYE assessed as concentration required to restore 2 ug/ml doxycycline activity measured after 18 hrs; format: functional; outline: as §5
Acinetobacter baumannii [20] = assay: Potentiation of nalidixic acid-induced antibacterial activity against Acinetobacter baumannii AYE assessed as concentration required to restore 2 ug/ml nalidixic acid activity measured after 18 hrs; format: functional
Klebsiella pneumoniae [21] = assay: Potentiation of doxycycline-induced antibacterial activity against Klebsiella pneumoniae ATCC 13443 assessed as concentration required to restore 2 ug/ml doxycycline activity measured after 18 hrs; format: functional; outline: as §5
Pseudomonas aeruginosa [22] = assay: Potentiation of erythromycin-induced antibacterial activity against Pseudomonas aeruginosa ATCC 27853 assessed as concentration required to restore 2 ug/ml erythromycin activity measured after 18 hrs; format: functional
Escherichia coli [23] = assay: Potentiation of nalidixic acid-induced antibacterial activity against Escherichia coli ATCC 25922 assessed as concentration required to restore 2 ug/ml nalidixic acid activity measured after 18 hrs; format: functional
Pseudomonas aeruginosa [24] = assay: Potentiation of chloramphenicol-induced antibacterial activity against Pseudomonas aeruginosa ATCC 27853 assessed as concentration required to restore 2 ug/ml chloramphenicol activity measured after 18 hrs; format: functional
Escherichia coli [25] = assay: Potentiation of doxycycline-induced antibacterial activity against Escherichia coli ATCC 25922 assessed as concentration required to restore 2 ug/ml doxycycline activity measured after 18 hrs; format: functional; outline: as §5

SMILES	MIC (Pseudomonas aeruginosa [1]) [µM]	MIC (Escherichia coli [2]) [µM]	MIC (Klebsiella pneumoniae [3]) [µM]	MIC (Acinetobacter baumannii [4]) [µM]	MIC [5] [µM]	MIC (Acinetobacter baumannii [6]) [µM]	MIC (Staphylococcus aureus [7]) [µM]	MIC (Klebsiella pneumoniae [10]) [µM]	hemolysis at 1 h, 50 µM [11] [%]	Activity (Pseudomonas aeruginosa [12]) [µM]	pIC50 (L6)	MIC (Candida albicans) [µM]	CC50 at 20 h [15] [µM]	MIC (Cryptococcus neoformans) [µM]	further results
C[C@H]1c2cccc(O)c2C(=O)C2=C(O)[C@]3(O)C(=O)C(C(N)=O)=C(O)[C@@H](N(C)C)[C@@H]3[C@@H](O)[C@@H]21 [DOXYCYCLINE]	90 (≈ 40 µg/mL)	25 (≈ 11.1 µg/mL)	25 (≈ 11.1 µg/mL)	12.5 (≈ 5.56 µg/mL)	–	–	–	–	–	–	–	–	–	–	–
O=C(NCCCNCCCCNCCCNC(=O)C(=O)c1c[nH]c2c(F)cccc12)C(=O)c1c[nH]c2c(F)cccc12.O=C(O)C(F)(F)F.O=C(O)C(F)(F)F	200	200	–	–	> 200	> 39.6	25	> 39.6	8.4	3.125	4.41	> 39.6	18.7	4.9	Activity (Staphylococcus aureus [8]): Dose-dependent effect; Activity (Pseudomonas aeruginosa [9]): Dose-dependent effect; Activity (Staphylococcus aureus [13]): Dose-dependent effect; Activity (Klebsiella aerogenes): Dose-dependent effect; Activity (Pseudomonas aeruginosa [14]): Dose-dependent effect
O=C(NCCCNCCCCNCCCNC(=O)C(=O)c1c[nH]c2cc(Br)c(Br)cc12)C(=O)c1c[nH]c2cc(Br)c(Br)cc12.O=C(O)C(F)(F)F.O=C(O)C(F)(F)F	100	50	–	–	–	> 29.4	25	> 29.4	88.7	25	5.22	> 29.4	1.62	3.65	HC50 at 1 h [16]: 17 µM
CCn1cc(C(=O)O)c(=O)c2ccc(C)nc21 [NALIDIXIC ACID]	> 200	> 200	100 (≈ 23.2 µg/mL)	> 200	–	–	–	–	–	–	–	–	–	–	–
O=C(NCCCNCCCCNCCCNC(=O)C(=O)c1c[nH]c2ccc(Br)cc12)C(=O)c1c[nH]c2ccc(Br)cc12.O=C(O)C(F)(F)F.O=C(O)C(F)(F)F	50	25	–	–	3.12	> 34.4	3.12	34.4	34.7	3.125 to 6.25	4.70	> 34.4	14.1	2.2	Activity (Pseudomonas aeruginosa [17]): >200 µM; Activity (Staphylococcus aureus [8]): Dose-dependent effect; Activity (Pseudomonas aeruginosa [9]): Dose-dependent effect; Activity (Klebsiella pneumoniae [18]): 12.5 µM; Activity (Acinetobacter baumannii [19]): 6.72 µM; Activity (Acinetobacter baumannii [20]): 100 µM; Activity (Klebsiella pneumoniae [21]): 13.4 µM; Activity (Staphylococcus aureus [13]): Dose-dependent effect; Activity (Pseudomonas aeruginosa [22]): >200 µM; Activity (Escherichia coli [23]): 100 µM; Activity (Klebsiella aerogenes): Dose-dependent effect; Activity (Pseudomonas aeruginosa [24]): 26.9 µM; Activity (Pseudomonas aeruginosa [14]): Dose-dependent effect; Activity (Escherichia coli [25]): 1.68 µM
CC[C@H]1OC(=O)[C@H](C)[C@@H](O[C@H]2C[C@@](C)(OC)[C@@H](O)[C@H](C)O2)[C@H](C)[C@@H](O[C@@H]2O[C@H](C)C[C@H](N(C)C)[C@H]2O)[C@](C)(O)C[C@@H](C)C(=O)[C@H](C)[C@@H](O)[C@]1(C)O [ERYTHROMYCIN]	> 200	> 200	> 200	200 (≈ 147 µg/mL)	–	–	–	–	–	–	–	–	–	–	–
O=C(N[C@H](CO)[C@H](O)c1ccc([N+](=O)[O-])cc1)C(Cl)Cl [CHLORAMPHENICOL]	> 200	> 200	50 (≈ 16.2 µg/mL)	> 200	3 to 6 (≈ 0.969 to 1.94 µg/mL)	–	1.5 to 3 (≈ 0.485 to 0.969 µg/mL)	–	–	–	–	–	–	–	–
COC(=O)c1cccc2c(C(=O)C(=O)NCCCNCCCCNCCCNC(=O)C(=O)c3c[nH]c4c(C(=O)OC)cccc34)c[nH]c12.O=C(O)C(F)(F)F.O=C(O)C(F)(F)F	200	200	–	–	> 200	> 36	25	> 36	15	6.25	4.46	> 36	3.78	9	–
